ChEMBL document CHEMBL4813968, “Synthesis and evaluation of 3'-fluorinated 7-deazapurine nucleosides as antikinetoplastid agents” (Eur J Med Chem, 2021)

How the values were obtained:
[1] = Selectivity index, ratio of EC50 for human MRC5 cells to EC50 for antitrypanosomal activity against Trypanosoma brucei brucei; assay type: toxicity; conditions: read-out: Ratio EC50
In short: (§1)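 Selectivity index is the MRC-5 EC₅₀ divided by the parasite EC₅₀.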

[2] = Selectivity index, ratio of EC50 for human MRC5 cells to EC50 for antitrypanosomal activity against Trypanosoma brucei rhodesiense; assay type: toxicity; conditions: read-out: Ratio EC50; in short: as §1
[3] = Selectivity index, ratio of EC50 for cytotoxicity against human MRC5 cells to EC50 for antitrypanosomal activity against Trypanosoma cruzi Tulahuen CL2 infected in human MRC5 cells; assay type: toxicity, cell-based; conditions: read-out: Ratio EC50; in short: as §1
[4] = tested on: Trypanosoma cruzi; experiment: Antitrypanosomal activity against Trypanosoma cruzi Tulahuen CL2 infected in human MRC5 cells assessed as inhibition of parasite growth incubated for 7 days by chlorophenol red-fl-D-galactopyranoside based spectrophotometric analysis; assay type: functional, organism-based; conditions: Tulahuen CL2, MRC5, 168 h
In short: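 T. cruzi Tulahuen CL2 β-galactosidase strain was maintained on MRC-5_SV2 cells. Wells held 4×10³ cells plus 4×10⁴ parasites with a 10-point 4-fold compound series, final DMSO <1%. After 7 days at 37 °C, 5% CO₂, substrate was added and absorbance read at 540 nm after 4 h at 37 °C. IC₅₀ was taken from % reduction versus infected and uninfected controls.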

[5] = tested on: Leishmania infantum; experiment: Antileishmanial activity against Leishmania infantum MHOM/MA(BE)/67 infected in mouse primary peritoneal macrophages treated 2 hrs post-infection and incubated for 5 days by Giemsa staining based microscopic analysis; assay type: functional, organism-based; conditions: MHOM/MA(BE)/67, Peritoneal macrophage
In short: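 Peritoneal macrophages from mice, harvested 2 days after 2% potato starch stimulation, infected after 48 h with L. infantum in supplemented RPMI-1640 with 5% FCS. Compounds were added 2 h post-infection as a 10-point 4-fold dilution series, final DMSO <1%, and incubated 5 days at 37 °C, 5% CO₂. Amastigotes per macrophage were counted after 10% Giemsa staining, and IC₅₀ was taken from % reduction versus untreated-infected controls.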

[6] = Selectivity index, ratio of EC50 for cytotoxicity against mouse primary macrophage to EC50 for antileishmanial activity against Leishmania infantum MHOM/MA(BE)/67 infected in mouse primary peritoneal macrophages; assay type: toxicity; conditions: read-out: Ratio EC50
[7] = tested on: MRC5; experiment: Cytotoxicity against human MRC5 cells assessed as reduction in cell viability after 3 days by resazurin dye based fluorimetric analysis; conditions: MRC5, 72 h
In short: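 MRC-5_SV2 cells, 1.5×10⁵ cells/mL in MEM with Earl's salts, L-glutamine, NaHCO₃ and 5% inactivated FCS, were exposed 3 days at 37 °C, 5% CO₂ to a 10-point 4-fold dilution series, final DMSO <1%. Resazurin was added for 4 h, fluorescence read at ex 550/em 590 nm, and IC₅₀ derived versus untreated and medium controls.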

[8] = tested on: Trypanosoma brucei brucei; experiment: Antitrypanosomal activity against Trypanosoma brucei brucei assessed as parasite growth inhibition; assay type: functional, organism-based
[9] = tested on: Macrophage; experiment: Cytotoxicity against mouse primary macrophage cells assessed as reduction in cell viability; assay type: cell-based
In short: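 Macrophage toxicity was scored microscopically within the L. infantum assays, using cell detachment, lysis and granulation. At least 500 cells over adjacent fields were scored semi-quantitatively, and CC₅₀ was taken from % reduction in normal cells versus untreated controls.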

[10] = tested on: Trypanosoma brucei rhodesiense; experiment: Antitrypanosomal activity against Trypanosoma brucei rhodesiense assessed as parasite growth inhibition; assay type: functional, organism-based

EC50 [5] [µM]	EC50 [8] [µM]	EC50 [10] [µM]	Compound	selectivity ratio [1]	selectivity ratio [2]	selectivity ratio [3]	EC50 [4] [µM]	selectivity ratio [6]	EC50 [7] [µM]	EC50 [9] [µM]
22.6	16.2	14.1	Nc1ncnc2c1c(-c1ccc(F)cc1)cn2[C@@H]1O[C@H](CO)[C@H](F)[C@H]1O	> 4	> 5	> 44	1.45	1	> 64	32
5.34	7.23	3.61	Cc1cc(-c2cn([C@@H]3O[C@H](CO)[C@H](F)[C@H]3O)c3ncnc(N)c23)ccc1Cl	3	6	28	0.75	1	20.9	8
3.87	2.34	1.72	Nc1ncnc2c1c(-c1ccc(Cl)c(Cl)c1)cn2[C@@H]1O[C@H](CO)[C@H](F)[C@H]1O	3	4	35	< 0.21	2	7.38	8
5.95	4.22	1.43	Nc1ncnc2c1c(-c1ccc(Cl)c(F)c1)cn2[C@@H]1O[C@H](CO)[C@H](F)[C@H]1O	4	13	44	0.42	1	18.6	8
